Measurements from different studies.
Protocols differ between the studies behind these lines.
Target: Casein kinase I isoform alpha (CSNK1A1, Homo sapiens, UniProt P48729)

SMILES	read-out	action	method	cell line	tested at	measurement	value
Nc1ncnc2occ(-c3ccc(NC(=O)Nc4cc(C(F)(F)F)ccc4F)cc3)c12	enzyme activity	inhibitor	–	–	20 µM	remaining activity	3.7%
O=Nc1c(-c2c(O)[nH]c3cc(Br)ccc23)[nH]c2ccccc12	enzyme activity	inhibitor	–	–	0.5 µM	activity vs control	95.1%
COc1cccc2c(NCc3ccccc3)nc(-n3c(N)nc4ccccc43)nc12	target engagement in cells	inhibitor	chemoproteomics	–	20 mM	inhibition	4.9%
COc1cc2c(Nc3ccc(Br)cc3F)ncnc2cc1OCC1CCN(C)CC1	cell-free assay	–	–	–	0.5 µM	remaining signal	102%
CN(C)C1CCN(CC#Cc2nn(C3CCCC3)c3nc(NCc4ccccc4)ncc23)C1 (centres unmarked)	enzyme activity	inhibitor	FRET	–	1 µM	inhibition	2%
COc1cc(OC)c(C=C2C(O)=Nc3ccccc32)c(OC)c1	cell-free assay	inhibitor	–	–	0.5 µM	remaining signal	59.6%
O=C(O)[C@@H]1[C@@H](Cn2nnc3ccccc3c2=O)CC[C@H]1C(=O)c1ccc(OCCC2CCOCC2)cc1	cell-free assay	–	competition with immobilised ligand	–	1 µM	remaining binding	97%
CC(C)(O)[C@H]1CC[C@H](Nc2ccc3ncc(-c4cccc(C(F)(F)F)c4)n3n2)CC1	enzyme activity	inhibitor	–	–	1 µM	remaining activity	91.4%
CCN1CCN(Cc2ccc(NC(=O)c3ccc(C)c(/C=C/c4cnc5[nH]ccc5c4OC)c3)cc2C(F)(F)F)CC1	target engagement in cells	inhibitor	chemoproteomics	A-375	0.5 µM	inhibition	-75.1%
CCCCNc1ncc2c(-c3ccc(F)cc3)nn(C[C@H]3CC[C@H](N)CC3)c2n1	target engagement in cells	inhibitor	chemoproteomics	–	20 mM	inhibition	79.3%
O=C1Nc2ccc(Cl)cc2C1=Cc1cc(Cl)c(O)c(Cl)c1	cell-free assay	–	–	–	0.5 µM	remaining signal	92.6%
CCC(=O)N[C@H]1CC[C@@H](C(=O)N(C)c2ccc(-c3nc4ccccc4o3)cc2)C1	cell-free assay	–	competition with immobilised ligand	–	1 µM	remaining binding	82%
CC(C)(C)c1nc2c(s1)c1nc(N)ncc1c1ccc(NS(=O)(=O)c3c(F)cccc3F)c(F)c12	enzyme activity	inhibitor	radiometric	–	1 µM	remaining activity	86%
Nc1c(C(=O)NCc2ccc(C(=O)NCCCC3CCCCC3)cc2)cnn1-c1ccccc1	cell-free assay	–	competition with immobilised ligand	–	0.1 µM	remaining binding	100%
CCN1CCN(Cc2ccc(NC(=O)c3ccc(C)c(Oc4ccnc5[nH]ccc45)c3)cc2C(F)(F)F)CC1	target engagement in cells	inhibitor	chemoproteomics	A-375	5 µM	inhibition	-60.9%
CN(C)C(=O)Cn1cc(-c2nc(C3(c4ccc(-c5cnc(N)nc5)cc4)CC3)no2)cn1	cell-free assay	–	competition with immobilised ligand	–	1 µM	remaining binding	62%
C[S+]([O-])c1ccc(-c2nc(-c3ccncc3)c(-c3ccc(F)cc3)[nH]2)cc1 (centres unmarked)	cell-free assay	–	–	–	0.5 µM	remaining signal	63.9%
Cc1c(NC(=O)c2cc(C(N)=O)nc3cc(F)ccc23)c(C(F)(F)F)nn1Cc1ccc(C#N)cc1	cell-free assay	–	competition with immobilised ligand	–	1 µM	remaining binding	72%
Cc1sc(C(=O)NC2COC2)cc1-n1cc(NC(=O)Nc2c(F)cccc2Cl)cn1	enzyme activity	inhibitor	–	–	10 µM	remaining activity	81.1%
CN(c1ccnc(CNc2nc(Nc3ccc4c(c3)CC(=O)N4)ncc2C(F)(F)F)n1)S(C)(=O)=O	cell-free assay	–	competition with immobilised ligand	–	1 µM	remaining binding	81%
COc1cc2ncnc(Nc3ccc(Oc4ccccc4)c(C)c3C)c2cc1OC	enzyme activity	inhibitor	–	–	1 µM	inhibition	3%
Cc1ccc(NC(=O)c2ccc(CN3CCN(C)CC3)cc2)cc1Nc1nccc(-c2cccnc2)n1	enzyme activity	inhibitor	–	–	0.5 µM	activity vs control	102%
CC(=O)N1CCC(c2ccc(C(=O)NC3=NCCN3)cc2C(F)(F)F)CC1	cell-free assay	–	competition with immobilised ligand	–	1 µM	remaining binding	76%
